1 compound from ChEMBL document CHEMBL3098049, “Concise synthesis and biological evaluation of 2-Aroyl-5-amino benzo[b]thiophene derivatives as a novel class of potent antimitotic agents” (J Med Chem, 2013) can be followed below.

In series [1] the test system is HeLa. The series can be described thus: Induction of apoptosis in human HeLa cells at 15 nM after 24 to 48 hrs by annexin-V-FITC/propidium iodide staining-based flow cytometric analysis. It is filed as functional, cell-based. The method in brief: (§1)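 HeLa cells treated 24 or 48 h, stained with annexin-V-FITC and PI, analysed by flow cytometry. Excitation 488 nm; emission 525 nm for FITC, 585 nm for PI. Gating separates live, early apoptotic, late apoptotic and necrotic cells. Mean of three independent experiments.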

Series [2] can be described thus: Cytotoxicity against human CEM/0 cells assessed as growth inhibition after 48 hrs by coulter counting analysis. It is filed as functional, cell-based. The settings on record: CCRF-CEM.
For series [3], the system named is Jurkat. The series can be described thus: Cell cycle arrest in human Jurkat cells assessed as reduction in S phase up to 60 nM after 24 hrs by propidium iodide staining-based flow cytometric analysis relative to control. The series is classed as functional. The method in brief: (§2)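 Jurkat cells treated for 24 h, fixed, PI-labelled and analysed by flow cytometry for cell-cycle phase distribution. Mean of three independent experiments.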

The test system of the next series is Mus musculus. Briefly: Toxicity in Balb/c-nu mouse xenografted with human MNNG-HOS cells assessed as change in body weight at 50 mg/kg, ip administered once every 3 days for 9 days measured after day 18. It is filed as organism-based. On the set-up: dose 50 mg/kg, route intraperitoneal. To be noted: in vivo. The method in brief:
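MNNG/HOS osteosarcoma cells grown to exponential phase, suspended in FBS-free MEM (10⁷ cells/mL), 0.1 mL injected into back hypodermis of nude mice. At ~100 mm³, 12 mice randomised to three groups (vehicle, CA-4P in isotonic saline, test in 5% DMSO/olive oil). 50 mg/kg ip at 0.01 mL/g on days 0, 3, 6, 9. Tumour volume and body weight tracked; tumours excised and weighed day 18; […].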

Series [4] in a line: Selectivity ratio of IC50 for HUVEC to IC50 for mouse FM3A/0 cells. The series is classed as ADME, cell-based. The settings on record: HUVEC and FM3A/0 cells, read-out: Ratio IC50.
For series [5], the system named is HeLa. Briefly: Induction of apoptosis in human HeLa cells after 24 to 48 hrs by annexin-V-FITC/propidium iodide staining-based flow cytometric analysis. It is filed as functional, cell-based. The method in brief:
as §1

Series [6] concerns HeLa. The series can be described thus: Induction of apoptosis in human HeLa cells assessed as PARP cleavage at 10 nM after 24 hrs by Western blot analysis. It is filed as functional, cell-based. The method in brief: (§3)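 HeLa cultures treated 24 or 48 h, washed in cold PBS, lysed 30 min at 0 °C, clarified at 15000g. 20 μg protein run on 7.5−15% gradient SDS-PAGE and blotted to PVDF. Primary antibodies 2 h at room temperature, peroxidase secondary 60 min, ECL detection. Membranes stripped and reprobed for β-actin as loading control.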

Series [7] concerns HeLa. The series can be described thus: Induction of DNA damage in human HeLa cells assessed as upregulation of gamma-H2A.X protein expression at 100 nM after 24 hrs by Western blot analysis. It is filed as functional, cell-based. The method in brief:
as §3

In series [8] the test system is HeLa. Briefly: Cell cycle arrest in human HeLa cells assessed as accumulation at G2/M phase at 15 to 30 nM after 24 hrs by propidium iodide staining-based flow cytometric analysis relative to control. The series is classed as functional. The method in brief: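 HeLa cells (5 × 10⁵) treated for 24 h. Harvested, fixed in 70% ethanol chilled to 0 °C, then suspended in RNase with 0.1% Triton X-100. DNA stained with PI, analysed by flow cytometry as DNA-content histograms. Mean of three independent experiments.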

Series [9] in a line: Cytotoxicity against human Molt4/C8 cells assessed as growth inhibition after 48 hrs by coulter counting analysis. The series is classed as functional, cell-based. The settings on record: MOLT-4, 48 h. The method in brief:
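Cells suspended at (3−5) × 10⁵ cells/mL and mixed 1:1 with compound dilutions. Incubated 48 h at 37 °C, counted with a Coulter counter. IC₅₀ = concentration inhibiting proliferation by 50%. Mean of at least three independent experiments.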

The test system of series [10] is HeLa. Briefly: Downregulation of Xiap protein expression in human HeLa cells at 10 to 100 nM after 24 to 48 hrs by Western blot analysis. It is filed as functional, cell-based. The method in brief: as §3
The nature of series [11]: Cytotoxicity against mouse FM3A/0 cells assessed as growth inhibition after 48 hrs by coulter counting analysis. It is filed as functional, cell-based. To be noted: FM3A/0, 48 h.
A further series deals with HUVEC. Briefly: Cytotoxicity against HUVEC assessed as growth inhibition after 72 hrs by MTT assay. It is filed as cell-based. To be noted: Homo sapiens. The method in brief:
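HUVECs were detached with EDTA/trypsin at confluence, and only passages 1–6 were used. Cells were exposed to varying compound concentrations, and viability was read by MTT after 72 h. IC50 is the concentration reducing cell growth by 50%, as the mean of three independent experiments.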

Series [12] has as its system HeLa. The series can be described thus: Induction of apoptosis in human HeLa cells assessed as caspase-9 cleavage at 10 to 100 nM after 24 to 48 hrs by Western blot analysis. It is filed as functional, cell-based. The method in brief:
as §3

In series [13] the test system is HeLa. The series can be described thus: Downregulation of Bcl-2 protein expression in human HeLa cells at 10 to 100 nM after 24 to 48 hrs by Western blot analysis. The series is classed as functional, cell-based. The method in brief:
as §3

In series [14] the target is T1, M-phase inducer phosphatase 3 (Homo sapiens) (UniProt P30307).
T1 sequence (whole entry): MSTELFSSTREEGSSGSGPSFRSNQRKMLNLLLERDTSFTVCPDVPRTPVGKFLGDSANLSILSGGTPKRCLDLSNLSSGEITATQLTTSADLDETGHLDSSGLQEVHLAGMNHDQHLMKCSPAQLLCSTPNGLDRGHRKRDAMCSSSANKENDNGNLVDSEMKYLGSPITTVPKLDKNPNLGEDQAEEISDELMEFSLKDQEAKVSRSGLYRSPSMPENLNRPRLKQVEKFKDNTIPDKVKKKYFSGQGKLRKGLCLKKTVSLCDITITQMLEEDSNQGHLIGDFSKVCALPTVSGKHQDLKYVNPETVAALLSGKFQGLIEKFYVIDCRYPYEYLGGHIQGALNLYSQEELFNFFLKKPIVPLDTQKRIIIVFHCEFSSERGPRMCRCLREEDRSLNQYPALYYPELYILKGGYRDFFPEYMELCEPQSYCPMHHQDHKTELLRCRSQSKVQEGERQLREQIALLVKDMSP
Briefly: Increase of cdc25c phosphorylation at Ser216 in human HeLa cells at 10 to 100 nM after 48 hrs by Western blot analysis. The series is classed as cell-based. The method in brief:
as §3

Series [15] in a line: Selectivity ratio of IC50 for HUVEC to IC50 for human HeLa cells. The series is classed as ADME, cell-based. To be noted: HUVEC and HeLa cells, read-out: Ratio IC50.
Series [16] deals with Cyclin-dependent kinase 1 (Homo sapiens) (UniProt P06493). The series can be described thus: Decrease of cdc2 protein phosphorylation at Tyr15 in human HeLa cells at 10 to 100 nM after 24 to 48 hrs by Western blot analysis. The series is classed as cell-based. The method in brief:
as §3

The test system of series [17] is HeLa. Briefly: Induction of mitochondrial ROS generation in human HeLa cells at 15 to 250 nM by H2-DCFDA staining-based flow cytometric analysis. The series is classed as functional, cell-based. The settings on record: TDE = time-dependent effect. The method in brief:
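HeLa cells incubated 24 or 48 h with compound, stained with H₂-DCFDA, and intracellular ROS measured by flow cytometry. Mean of three independent experiments.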

Series [18] relates to HeLa. Briefly: Induction of DNA damage in human HeLa cells assessed as upregulation of gamma-H2A.X protein expression at 10 nM after 48 hrs by Western blot analysis. The series is classed as functional, cell-based. The method in brief:
as §3

Series [19] concerns Jurkat. Briefly: Cell cycle arrest in human Jurkat cells assessed as accumulation at G2/M phase at 15 to 30 nM after 24 hrs by propidium iodide staining-based flow cytometric analysis relative to control. It is filed as functional. The method in brief:
as §2

Series [20] has as its system HeLa. Briefly: Effect on cyclin B protein expression in human HeLa cells at 10 to 100 nM after 24 to 48 hrs by Western blot analysis. It is filed as functional, cell-based. The method in brief: as §3
Series [21] in a line: Inhibition of bovine brain tubulin polymerization preincubated for 15 mins followed by GTP addition measured for 20 mins by turbidometric analysis. On the set-up: species or system Bos taurus.

Each structure is given as a SMILES string. pIC50: −log10 of the molar value. Activity calls are given as the source filed them. The calls are words filed in the database; no cut-off is given here.

Sequence of Cyclin-dependent kinase 1 (Homo sapiens) (P06493 whole entry, looked up): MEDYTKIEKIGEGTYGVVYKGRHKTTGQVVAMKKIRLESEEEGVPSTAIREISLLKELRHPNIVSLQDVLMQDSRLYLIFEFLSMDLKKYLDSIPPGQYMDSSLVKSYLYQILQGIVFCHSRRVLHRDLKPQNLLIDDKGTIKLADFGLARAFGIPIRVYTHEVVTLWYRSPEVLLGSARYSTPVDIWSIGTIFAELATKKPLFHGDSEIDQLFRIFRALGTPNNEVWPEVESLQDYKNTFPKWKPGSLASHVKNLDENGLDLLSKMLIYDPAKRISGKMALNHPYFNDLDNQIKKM

With `COc1cc(C(=O)c2cc3cc(N)cc(OC)c3s2)cc(OC)c1OC`, the outcome with HeLa [1], with Jurkat [3], with HeLa [6], in the series on HeLa [7], with HeLa [10] and in the series with HeLa [12] was Active. In addition, the result (with HeLa [13]; in series [16]; in the series with HeLa [18]) was Active. Also, the pIC50 in series [2] was 8.39; in [9], 8.59; in [11] it was 7.92; in the series on HUVEC it was 5.26; in series [21], 6.28. In addition, the Activity result was “Non-toxic” in the series on Mus musculus; “Dose-dependent effect” in the series with HeLa [5]; over 80% in the series with HeLa [8]; “tde” in the series on HeLa [17]; 40% in the series on Jurkat [19]. In addition, the selectivity ratio in series [4] and in series [15] was 460 in each case. For the same compound, the result (in series [14]; in the series on HeLa [20]) was inactive.
